According to ChEMBL document CHEMBL3860061, “A Novel Parkinson's Disease Drug Candidate with Potent Anti-neuroinflammatory Effects through the Src Signaling Pathway” (J Med Chem, 2016):
Activity calls are given as the source filed them.

What was measured:
[1] = target: Proto-oncogene tyrosine-protein kinase Src (Rattus norvegicus) (UniProt Q9WUD9); assay: Inhibition of Src in Sprague-Dawley rat primary mixed mesecephalic neuron/glial cells assessed as suppression of LPS-induced IL-1beta expression at 10 uM preincubated for 1 hr followed by LPS challenge measured after 5 hrs by ELISA
Proto-oncogene tyrosine-protein kinase Src (Rattus norvegicus), sequence (Q9WUD9 2-536 limits assumed): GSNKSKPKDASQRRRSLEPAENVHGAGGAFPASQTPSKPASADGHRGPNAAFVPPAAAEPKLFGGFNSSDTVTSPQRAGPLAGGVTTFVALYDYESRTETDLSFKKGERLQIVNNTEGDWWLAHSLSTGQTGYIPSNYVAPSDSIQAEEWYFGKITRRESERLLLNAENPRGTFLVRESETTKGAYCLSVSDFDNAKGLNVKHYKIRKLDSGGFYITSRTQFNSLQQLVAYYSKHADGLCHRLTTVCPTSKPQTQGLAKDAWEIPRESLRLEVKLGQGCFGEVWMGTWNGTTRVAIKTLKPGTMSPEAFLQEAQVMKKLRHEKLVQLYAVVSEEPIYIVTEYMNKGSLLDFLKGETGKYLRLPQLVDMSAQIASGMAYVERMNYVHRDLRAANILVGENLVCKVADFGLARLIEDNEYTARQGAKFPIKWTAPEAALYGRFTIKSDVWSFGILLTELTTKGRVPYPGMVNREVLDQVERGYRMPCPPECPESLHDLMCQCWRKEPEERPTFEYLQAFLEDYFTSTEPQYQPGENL
Summary of the method: (§1)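 Mixed mesencephalic neuron/glia cultures from E14 Sprague-Dawley rats, used at 7 days. Agent at 10 µM added 1 h before LPS 100 ng/mL; IL-1β and TNF-α in medium measured by ELISA after 5 h, n = 6.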

[2] = target: Proto-oncogene tyrosine-protein kinase Src (Rattus norvegicus) (UniProt Q9WUD9); assay: Inhibition of Src in Sprague-Dawley rat primary mixed mesecephalic neuron/glial cells assessed as suppression of LPS-induced TNFalpha expression at 10 uM preincubated for 1 hr followed by LPS challenge measured after 5 hrs by ELISA; summary of the method: as §1
[3] = Toxicity in ICR mouse assessed as mortality administered through oral gavage; assay type: organism-based; conditions: in vivo
Mus musculus [4] = assay: Antineuro-inflammatrory activity in MPTP-induced subacute C57/BL mouse Parkinson's disease model assessed as decrease in IL-1beta levels in midbrain at 10 to 20 mg/kg […] dosed 30 mins prior to each MPTP injection for 5 days and administered continuously for 7 days post last MPTP dose measured on day 12 post last dose by ELISA; assay type: functional, organism-based
Summary of the method: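 Male C57/BL mice (22–25 g) received MPTP hydrochloride 30 mg/kg i.p. daily for 5 days. Test agent (5, 10, 20 mg/kg) or L-DOPA 20 mg/kg, suspended in 0.5% CMC-Na, given 30 min before each MPTP injection, then continued for 7 more days. On day 12 the midbrain was homogenised in non-denaturing lysis buffer with protease inhibitor and IL-1β or TNF-α measured by ELISA, n = 6, mean ± SD.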

Mus musculus [5] = assay: Neuroprotective activity in MPTP/probenecid-induced chronic C57/BL mouse Parkinson's disease model assessed as improvement in motor behavior at 5 to 20 mg/kg dosed once daily for 7 weeks post 10 doses of MPTP/probenecid for 5 weeks measured after last MPTP/probenecid dose by pole test; assay type: functional, organism-based
Summary of the method: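 Chronic MPTP/probenecid model (10 doses over 5 weeks), then agent (5–20 mg/kg) or L-DOPA 20 mg/kg daily for 7 weeks. Rotarod at 14 rpm, up to 120 s, fall latency from three trials 1 h apart. Pole test: gauze-wrapped 50 cm pole, descent scored 1–5, two trials 1 h apart after pre-training. n = 15.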

Mus musculus [6] = assay: Increase in dopamine level in striatum of MPTP/probenecid-induced chronic C57/BL mouse Parkinson's disease model at 10 to 20 mg/kg dosed once daily for 7 weeks post 10 doses of MPTP/probenecid for 5 weeks measured after last MPTP/probenecid dose by HPLC analysis; assay type: functional, organism-based
Summary of the method: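 Chronic model: 10 doses of MPTP·HCl (25 mg/kg s.c.) with probenecid (250 mg/kg i.p.) over 5 weeks. Rotarod-impaired mice then dosed with agent (5–20 mg/kg) or L-DOPA 20 mg/kg daily for 7 weeks. Striatum extracted in 0.6 N perchloric acid with phosphate/citrate/EDTA buffer; dopamine by HPLC, n = 8.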

Mus musculus [7] = assay: Neuroprotective activity in MPTP/probenecid-induced chronic C57/BL mouse Parkinson's disease model assessed as reversal of decline of TH-positive neuron levels in substantia nigra at 10 to 20 mg/kg dosed once daily for 7 weeks post 10 doses of MPTP/probenecid for 5 weeks measured after last MPTP/probenecid dose by 3,3'-diaminobenzidine staining based light microscopic analysis; assay type: functional, organism-based
Summary of the method: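 Male C57/BL mice (22–25 g) received 10 doses of MPTP hydrochloride (25 mg/kg in saline, s.c.) plus probenecid (250 mg/kg in DMSO, i.p.) over 5 weeks. Only mice showing rotarod dysfunction afterwards were used, randomized, and dosed daily for 7 weeks with test agent in 0.5% CMC-Na. Fixed brains were cut at 40 µm; nigral coronal sections were stained with anti-TH, developed with DAB/peroxide, and positive cells counted blind.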

Mus musculus [8] = assay: Increase in dopamine levels in alpha-syn A53T transgenic B6C3H mouse striatum at 10 to 20 mg/kg dosed once daily for 12 consecutive weeks by HPLC analysis; assay type: functional, organism-based
Summary of the method: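 α-syn A53T transgenic B6;C3H mice, dosed from 4 months of age once daily for 12 weeks with agent (5–20 mg/kg) or L-DOPA 20 mg/kg in 0.5% CMC-Na. Striatum sonicated in 0.6 N perchloric acid, phosphate/citrate/EDTA solution added, centrifuged; dopamine by HPLC, n = 8.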

Mus musculus [9] = assay: Antineuro-inflammatrory activity in alpha-syn A53T transgenic B6C3H mouse assessed as decrease in IL-1beta level in midbrain at 10 to 20 mg/kg dosed once daily for 12 consecutive weeks by ELISA; assay type: functional, organism-based
Summary of the method: (§2)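 Male B6;C3H mice expressing mutant α-syn (A53T), from 4 months old, given agent (5, 10, 20 mg/kg) or L-DOPA 20 mg/kg in 0.5% CMC-Na once daily for 12 weeks. Wild-type controls received vehicle. Midbrain homogenised in non-denaturing lysis buffer with protease inhibitor; IL-1β or TNF-α measured by ELISA, n = 6, mean ± SD.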

Mus musculus [10] = assay: Antineuro-inflammatrory activity in alpha-syn A53T transgenic B6C3H mouse assessed as decrease in TNF-alpha level in midbrain at 10 to 20 mg/kg dosed once daily for 12 consecutive weeks by ELISA; assay type: functional, organism-based; summary of the method: as §2
Mus musculus [11] = assay: In vivo inhibition of Src in MPTP/probenecid-induced chronic C57/BL mouse Parkinson's disease model assessed as effect on PTEN expression level in midbrain at 5 to 20 mg/kg co-administered with L-DOPA once in a day for 7 weeks post 10 doses of MPTP for 5 weeks by Western blot analysis; assay type: functional, organism-based
[12] = target: Proto-oncogene tyrosine-protein kinase Src (Rattus norvegicus) (UniProt Q9WUD9); assay: Inhibition of Src in Sprague-Dawley rat primary microglia cells assessed as suppression of LPS-stimulated Akt phosphorylation at Ser-473 residue at 10 uM preincubated for 1 hr followed by LPS challenge measured after 3 hrs by Western blot analysis
Summary of the method: (§3)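 Primary microglia from 1-day-old Sprague-Dawley rat brains, grown to confluence 12–14 days, shaken off astroglia (>98% pure). Agent at 10 µM added 1 h before LPS 100 ng/mL. Phosphorylated Src, Akt and PTEN measured 3 h later by Western blot, n = 4.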

[13] = target: Proto-oncogene tyrosine-protein kinase Src (Rattus norvegicus) (UniProt Q9WUD9); assay: Inhibition of LPS-induced Src phosphorylation at Tyr-416 residue in Sprague-Dawley rat primary microglia cells at 10 uM preincubated for 1 hr followed by LPS stimulation measured after 3 hrs by Western blot analysis; summary of the method: as §3
Mus musculus [14] = assay: Nephrotoxicity in ICR mouse at 250 to 1000 mg/kg administered through oral gavage for 14 consecutive days; assay type: toxicity, organism-based; conditions: in vivo
Summary of the method: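 Mice dosed by oral gavage at 250, 500 and 1000 mg/kg for 14 consecutive days. General condition monitored throughout; liver and kidney clinical chemistry assessed.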

Mus musculus [15] = assay: Effect on Src protein expression level in midbrain of MPTP/probenecid-induced chronic C57/BL mouse Parkinson's disease model at 5 to 20 mg/kg dosed once daily for 7 weeks post 10 doses of MPTP/probenecid for 5 weeks by Western blot analysis; assay type: functional, organism-based
[16] = target: Proto-oncogene tyrosine-protein kinase Src (Rattus norvegicus) (UniProt Q9WUD9); assay: Inhibition of Src in Sprague-Dawley rat primary mixed mesecephalic neuron/glial cells assessed as suppression of LPS-induced microglia activation by measuring Iba-1 expression at 10 uM preincubated for 1 hr followed by LPS challenge measured after 24 hrs

COc1cc(OC)c(CN[C@@H](CO)C(=O)O)c(OC)c1
Non-Toxic: Activity (Mus musculus [14])
active: inhibition [1] | inhibition [2] | Activity (Mus musculus [4]) | Activity (Mus musculus [5]) | Activity (Mus musculus [6]) | Activity (Mus musculus [7]) | Activity (Mus musculus [8]) | Activity (Mus musculus [9]) | Activity (Mus musculus [10]) | inhibition (Mus musculus [11]) | inhibition [12] | inhibition [13] | Activity (Mus musculus [15]) | inhibition [16]
> 5000 mg/kg: LD50 [3]
